ASAP1 inh = ASAP1 ArfGAP inhibition; ASAP1-stimulated ARF1 GTP hydrolysis, GDP FP detection; inhibition, % at 16.5 µM; 360,000 tested, 0.19% active; in the data active = inhibition above about 25%;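 note: 0% = vehicle with enzyme and substrate and 100% = no enzyme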
proCasp7 act = counter-screen for procaspase-3 activators: activators of human procaspase-7; P55210; activation, % at 8.5 µM; 330,000 tested, 0.093% active; recombinant procaspase-7, Ac-DEVD-pNA absorbance 405 nm; D23A/D198A/D206A triple mutant, cannot self-cleave; scale: DMSO 0, 5 µM enzyme 100;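 active = percent activation above the screen-wide mean plus 3 SD, cut at about 25% in these data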
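Assay system: Uncleavable procaspase-7 mutant enzyme / Input: 2 µM procaspase-7 mutant as dispensed / Dosing: single nominal 8.5 µM compound dose, 0.8% DMSO final / Timing: 1 h enzyme–compound preincubation and 2 h substrate reaction, both 25 °C / Detection: p-Nitroaniline absorbance at 405 nm, read at 0 and 120 min / Replication: singlicate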
ARFGAP1 inhibitor = inhibits rat ARF GTPase activating protein 1. inhibition, % at 16.5 µM. 360,000 tested, 0.26% active. Q62848. Arfgap1-stimulated ARF1 GTP hydrolysis, GDP FP detection;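 active = inhibition above a per-plate limit, mean inhibition of low control wells plus 3 SD, cut at about 25% in these data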;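 note: 0% = DMSO wells with enzyme and 100% = wells lacking Arfgap1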
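System: truncated rat Arfgap1 GAP domain / Benchmarks: high control wells lacking Arfgap1, low control full reaction with DMSO / Times: compound-enzyme preincubation 20 min, reaction 120 min, detection 60 min, 25 °C / Repeats: one replicate per compound / Also added: human ARF1(Δ1-17)-GTP substrate / Measured by: Tracer-displacement fluorescence polarization with EDTA stop, 620/688 nm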
CR mimetic SO = yeast age-related superoxide inhibition as caloric restriction mimetic; AID 2690; superoxide response (% of plate mean), % at 10 µM; 330,000 tested, 0.18% active; S. cerevisiae aged cells, superoxide DHE fluorescence; stronger effect = lower value;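 active = superoxide response under a set limit, about three screen SD below normal, cut at about 65% in these data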;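 note: yeast aged for seven days with compound at 30 °C before DHE staining; 100% = average MFI of all compound-treated wells on the plate with controls excluded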
LANA-H2B inh = blocks KSHV LANA binding to histone H2A/H2B. Q9QR71. cell-free LANA-H2A/H2B peptide, fluorescence polarization. inhibition, % (no concentration beside the values). 320,000 tested, 0.6% active. AID 2629; in the data active = inhibition mostly above about 10%, no sharp cut-off; inactive = mostly below about 6.7%
Target sequence (Q9QR71 whole entry, looked up): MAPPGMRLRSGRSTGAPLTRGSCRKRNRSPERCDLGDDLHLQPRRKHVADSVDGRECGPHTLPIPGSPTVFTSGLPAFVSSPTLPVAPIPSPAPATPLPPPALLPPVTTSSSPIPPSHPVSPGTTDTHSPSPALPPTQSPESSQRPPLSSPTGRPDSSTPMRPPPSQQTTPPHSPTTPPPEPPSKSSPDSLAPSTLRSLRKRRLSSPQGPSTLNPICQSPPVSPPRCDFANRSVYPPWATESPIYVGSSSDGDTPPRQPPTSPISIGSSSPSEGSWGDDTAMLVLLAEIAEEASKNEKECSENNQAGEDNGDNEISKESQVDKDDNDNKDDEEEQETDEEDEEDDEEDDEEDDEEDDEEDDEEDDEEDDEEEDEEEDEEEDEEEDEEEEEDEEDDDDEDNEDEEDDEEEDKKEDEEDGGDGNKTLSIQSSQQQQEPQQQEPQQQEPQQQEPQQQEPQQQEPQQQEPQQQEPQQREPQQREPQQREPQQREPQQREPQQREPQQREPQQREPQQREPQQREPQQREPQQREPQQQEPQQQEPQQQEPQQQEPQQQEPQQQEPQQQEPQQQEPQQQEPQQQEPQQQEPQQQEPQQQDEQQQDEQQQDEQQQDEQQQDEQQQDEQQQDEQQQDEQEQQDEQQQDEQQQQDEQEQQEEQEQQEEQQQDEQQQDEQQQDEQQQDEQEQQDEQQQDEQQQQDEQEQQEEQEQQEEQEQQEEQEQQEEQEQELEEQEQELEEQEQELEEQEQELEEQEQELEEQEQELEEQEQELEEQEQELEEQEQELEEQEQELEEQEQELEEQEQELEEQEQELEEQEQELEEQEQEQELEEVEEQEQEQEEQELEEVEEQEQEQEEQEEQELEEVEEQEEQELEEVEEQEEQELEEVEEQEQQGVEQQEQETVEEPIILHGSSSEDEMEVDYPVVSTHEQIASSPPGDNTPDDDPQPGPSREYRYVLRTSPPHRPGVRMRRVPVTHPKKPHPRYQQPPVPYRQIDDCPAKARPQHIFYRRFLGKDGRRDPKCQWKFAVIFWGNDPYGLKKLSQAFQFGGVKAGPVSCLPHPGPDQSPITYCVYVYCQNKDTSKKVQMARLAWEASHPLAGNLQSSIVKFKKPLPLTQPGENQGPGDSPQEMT
proCasp3 act = procaspase-3 (human) activation. AID 463141. recombinant procaspase-3 D3A, Ac-DEVD-pNA absorbance 405 nm. activation, % at 8.5 µM. P42574. 330,000 tested, 0.11% active;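 active = activation above the mean of all tested compounds plus 3 SD, cut at about 21% in these data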;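 note: 0% = DMSO alone and 100% = DMSO wells spiked with extra 5 µM PC-3 D3A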
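assay system = Procaspase-3 D3A mutant | signal = absorbance at 405 nm, 0 and 120 min | times = 1 h preincubation plus 2 h reaction at 25 °C | repeats = single replicate | read-out = % activation between DMSO and enzyme-spiked controls | medium = Zinc-free HEPES saline buffer with Triton X-100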
ASAP1 GAP conf = ASAP1 inhibition confirmed; shares compounds with ASAP1 inh; ASAP1-stimulated Arf1 GTPase, GDP fluorescence polarization; inhibition, % at 16.5 µM; 620 tested, 37% active;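 active = mean inhibition over triplicates exceeds the hit threshold derived for the earlier primary screening run, cut at about 25% in these data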
Active calls of the source: *; nt = no result given. Sampled rows, rich in hits. Any-hit rate of the full collection: about 1.2%.

SMILES	ASAP1 inh	proCasp7 act	ARFGAP1 inhibitor	CR mimetic SO	LANA-H2B inh	proCasp3 act	ASAP1 GAP conf
CC1N(O)C(c2ccc(Cl)cc2Cl)N(O)C1(C)C (stereo not drawn)	25*	11	5	99	-1	10	5
C=C1CC(C(=O)N/N=C/c2ccccc2)C1	-6	6	-8	93	-2	4	nt
Cc1cc(Nc2ccccc2C(=O)O)n2ncnc2n1	0	nt	5	nt	nt	nt	nt
O=C(COC(=O)c1ccc2c(c1)C(=O)N(c1cccc3ncccc13)C2=O)c1ccc(Cl)cc1	145*	7	4	112	-4	-3	177*
CC(=O)Nc1ccc(NC(=O)CSc2ncnc3sc(C)c(C)c23)cc1	-1	1	2	99	4	3	nt
COc1ccc(/C=N/OCC(=O)Nn2c(C)nc3ccccc3c2=O)cc1	2	-5	4	101	-3	3	nt
CC(C)[C@H](NC(=O)c1ccco1)C(=O)N1CCC[C@H]1C(=O)NCc1ccccc1	2	nt	12	nt	nt	nt	nt
CC1(c2ccccc2)NC(=O)N(CCN2C(=O)c3ccccc3C2=O)C1=O (stereo not drawn)	25*	17	12	112	-2	4	6
Cc1nc2ccc(S(=O)(=O)Nc3ccc(-c4nc5cccnc5s4)cc3)cc2s1	28*	16	4	124	-1	7	19
CC(=O)Nc1ccc(NC(=O)c2c(C)nn(Cc3ccccc3Cl)c2C)cc1	-2	10	-4	100	6	1	nt
N#C/C(=C\c1ccc(N2CCOCC2)o1)c1nc2ccccc2[nH]1	20	-5	15	110	nt	-9	nt
CCOC(=O)c1ccc(NC(=O)Nc2cccc(C)n2)cc1	-2	-5	-5	107	-5	-9	nt
O=C(NCC[C@@H]1CC[C@@H](NS(=O)(=O)Cc2ccccc2)[C@@H](CO)O1)C1CC1	26*	nt	2	nt	nt	nt	-1
O=C(O)c1ccc(/C=N/Nc2nc3ccccc3[nH]2)cc1	-16	6	-5	105	3	-3	nt
O=C(N/C(=C\c1cccc([N+](=O)[O-])c1)C(=O)N1CCOCC1)c1cccc(Br)c1	-4	0	7	97	3	-6	nt
ON1C(c2ccc(Cl)cc2Cl)N(O)[C@H]2CCCC[C@H]21 (stereo partly drawn)	2	9	5	89	0	4	nt
O=c1c2ccccc2nc(/C=C/c2cc(Br)ccc2O)n1CCO	27*	2	4	103	-1	11	9
Cc1nnc(-c2cccc(Br)c2)c2cn(-c3cccc(Br)c3)nc12	27*	6	14	80	3	0	20
CC1(C)SC(=S)N(/N=C/c2ccc(O)cc2)C1N(O)C(=O)Nc1ccc([N+](=O)[O-])cc1 (stereo not drawn)	25*	8	0	108	-1	-12	15
Cc1ccc(NC(=O)CSc2nnc(-c3ccc(S(=O)(=O)N4CCCC4)cc3)o2)cc1C	31*	-3	-5	107	nt	4	4
COc1ccc(S(=O)(=O)N2CCCCC2)cc1N(C)S(=O)(=O)c1ccccc1	-8	-1	5	97	-5	-5	nt
O=C(Cn1c2ccccc2c(=O)c2ccccc21)N/N=C/c1cc([N+](=O)[O-])ccc1N1CCCCCC1	37*	1	20	113	2	-3	40*
N#Cc1c2c(c(Nc3ccc(F)cc3)n3c1nc1ccccc13)CCCC2	21	nt	-5	nt	nt	nt	nt
COc1cccc(-n2nnc3c(=O)n(CC(=O)Nc4ccccc4C)cnc32)c1	32*	-4	3	83	-4	10	17
Clc1ccc(-c2csc(NCC3CCCO3)n2)cc1 (stereo not drawn)	11	nt	-2	nt	nt	nt	nt
SMILES	ASAP1 inh	proCasp7 act	ARFGAP1 inhibitor	CR mimetic SO	LANA-H2B inh	proCasp3 act	ASAP1 GAP conf
COc1ccc(Nc2ncnc3sc(-c4ccccc4)cc23)cc1OC	26*	21	3	98	3	-3	28*
O=C1C=C(Nc2cccnc2)c2ccccc2C1=O	26*	nt	-7	nt	nt	nt	12
O=C1C(Nc2ccccc2)=C(N2CCCCC2)C(=O)c2ccccc21	30*	-13	10	131	8	1	17
CCOc1ccc(NC(=S)NC(=O)/C=C/c2ccc(OC)c(OC)c2)c([N+](=O)[O-])c1	35*	-11	-17	121	1	-4	20
O=C(O)CCCN1C(=O)/C(=C\C(Cl)=C\c2ccccc2)SC1=S	33*	nt	0	101	0	nt	61*
Cc1nc(NCCc2ccc(S(N)(=O)=O)cc2)c2c(C)c(C)sc2n1	25*	4	14	104	3	-4	3
CCOC(=O)C(C)Sc1ncc(-c2ccccc2)cn1 (stereo not drawn)	-16	9	-1	102	-2	1	nt
O=c1oc(-c2ccccc2)cc2ccccc12	7	nt	-6	nt	nt	nt	nt
COc1ccc(N(C(=O)CCl)C(C(=O)NC2CCCCC2)c2cccnc2)cc1 (stereo not drawn)	70*	-1	-8	99	2	5	0
CCOc1ccc(-c2ccc(C3=CC(=O)C[C@H](c4ccc(F)cc4)C3)cc2)cc1	-12	nt	6	nt	nt	nt	nt
O=C(N[C@H](C(=O)N1CCC[C@H]1C(=O)NCc1ccccc1)c1ccccc1)C1CCCC1	-19	nt	9	nt	nt	nt	nt
COc1ccc(C2=Nc3ccccc3NC(=O)C2N(Cc2ccc(F)cc2)C(=O)c2ccco2)cc1 (stereo not drawn)	1	nt	-8	nt	nt	nt	nt
Cc1ccc(NC2=C(N3CCCCC3)C(=O)c3ccccc3C2=O)cc1	28*	-5	15	125	3	-5	16
COc1ccc(CCn2c(C)c(C(C)=O)c3cc(OC(=O)c4ccco4)ccc32)cc1OC	25*	15	-8	95	0	-3	6
CCCCN1CC(COCc2ccccc2)Oc2cccc(NCc3cc(OC)c(OC)c(OC)c3)c2S1(=O)=O (stereo not drawn)	-7	nt	1	nt	nt	nt	nt
N/C(=N\OC(=O)c1cccc2ccccc12)c1cccc([N+](=O)[O-])c1	28*	-9	18	104	-3	3	57*
C/C=C/c1cnc2c(c1)C(=O)N([C@H](C)CO)C[C@H](C)[C@@H](CN(C)C(=O)CN1CCOCC1)O2	4	nt	0	nt	nt	nt	nt
Cc1ccc(C(=O)Nc2ncc3c(n2)CC(c2ccco2)CC3=O)cc1 (stereo not drawn)	-7	1	1	91	-3	-2	nt
COc1ccc(/C=N/NC(=O)c2cc3c(ccc4ccccc43)o2)c(OC)c1	34*	nt	8	nt	nt	nt	16

From PubChem
